Source: ChEMBL document CHEMBL5154772, “Biological Investigation of a Water-Soluble Isoginkgetin-Phosphate Analogue, Targeting the Spliceosome with In Vivo Antitumor Activity” (J Med Chem, 2022)

Legend:
[1] = Toxicity in C57BL/6 mouse assessed as change in body weight at 100 mg/kg, ip administered as single dose and measured after 15 days (reference value: 23.5 to 24.2 g); format: organism-based; conditions: in vivo, 360 h, time 15 day
Outline: (§1)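 Female C57BL/6 mice given one IP injection of 100 µL, at 50, 100, 250 or 500 mg/kg in sterile PBS, two mice per dose; PBS-injected controls. Behaviour checked right after and at 30 min. Body weight recorded every 2–3 days for 15 days, then liver, spleen and kidneys weighed.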

[2] = Metabolic stability in human liver microsomes assessed as parent compound remaining incubated for 45 mins in presence of NADPH by HPLC-MS/MS analysis; format: ADME, Microsome; conditions: read-out: Stability
Outline: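 Incubation with mouse or human liver microsomes for 45 min, with or without NADPH. Remaining parent compound was quantified over time by HPLC-MS/MS and expressed as % remaining; intrinsic clearance is given in μL/min/mg protein.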

[3] = Plasma protein binding in human at 2 uM by rapid equilibrium dialysis based LC-MS/MS analysis; format: ADME, cell-free; conditions: read-out: PPB (converted)
Outline: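 Binding was measured at 2 μM in triplicate by rapid equilibrium dialysis (8K MWCO). Quantification was by UPLC-MS/MS on a phenyl column in positive ESI MRM mode (m/z 727>567), with an ammonium formate pH 5 / 1,5-DMHA mobile phase at 50 °C. Both unbound fraction (fu) and % bound are reported.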

[4] = molecular target: cGMP-inhibited 3',5'-cyclic phosphodiesterase 3A (Homo sapiens) (UniProt Q14432); experiment: Inhibition of PDE3A (unknown origin) at 10 uM
Outline: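 Single-concentration safety screen at 10 μM across a 47-target panel. GPCRs were run in antagonist mode and enzymes in inhibitor mode.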

[5] = MRT(0 to t) in Beagle dog at 26.76 mg/kg, iv administered as single dose measured up to 24 hrs; format: ADME, organism-based, Canis lupus familiaris; conditions: in vivo
Outline: (§2)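 Single intravenous dose. Mice were male C57BL/6J, 12 per route; tail-vein blood was collected under sodium heparin, with 3 mice sampled at each pair of times (0.083/2, 0.25/4, 0.5/8, 1/24 h). Dogs were male beagles (n=3); jugular blood was collected under K2 EDTA predose and at 0.083, 0.25, 0.5, 1, 2, 4, 6, 8 and 24 h. Plasma was prepared from the samples.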

[6] = AUC(0 to t) in C57BL/6J mouse at 9.103 mg/kg, ip administered as single dose measured up to 24 hrs; format: ADME, organism-based; parameters: time < 24 hrs, dose 9.103 mg/kg, route ip; conditions: in vivo
Outline: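 Single intraperitoneal dose in male C57BL/6J mice (12 per route). Tail-vein blood was collected under sodium heparin for plasma, with 3 mice sampled at each pair of times: 0.083/2, 0.25/4, 0.5/8 and 1/24 h. F denotes bioavailability.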

[7] = AUCextra in Beagle dog at 26.76 mg/kg, iv administered as single dose measured up to 24 hrs; format: ADME, organism-based, Canis lupus familiaris; conditions: in vivo; outline: as §2
[8] = Toxicity in C57BL/6 mouse assessed as change in liver weight at 250 mg/kg, ip administered as single dose and measured after 15 days (reference value: 1.2 to 1.3 g); format: organism-based; conditions: in vivo, 360 h, time 15 day; outline: as §1
[9] = Antitumour activity against mouse wild type MCA-205 cells implanted in C57BL/6 mouse assessed as tumor size by measuring cell killing at 5 mg/kg, IT administered starting from day 7 post inoculation and thrice a week for 2 weeks; format: functional
Outline: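 Female C57BL/6 mice (6 weeks old) given subcutaneous MCA205 WT fibrosarcoma in the right flank. From day 7 after inoculation, 5 mg/kg given intratumorally three times per week for two weeks; untreated controls. Tumour area recorded every 3–4 days until ethical endpoints, then tumour size at killing. Groups compared by one-way ANOVA.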

[10] = Toxicity in C57BL/6 mouse assessed as behavioral changes at 50 to 500 mg/kg, ip and measured upto 30 mins post administration; format: organism-based; conditions: in vivo, 0.5 h, dose 50-500 mg/kg; outline: as §1

Chain of cGMP-inhibited 3',5'-cyclic phosphodiesterase 3A (Homo sapiens) (Q14432 whole entry): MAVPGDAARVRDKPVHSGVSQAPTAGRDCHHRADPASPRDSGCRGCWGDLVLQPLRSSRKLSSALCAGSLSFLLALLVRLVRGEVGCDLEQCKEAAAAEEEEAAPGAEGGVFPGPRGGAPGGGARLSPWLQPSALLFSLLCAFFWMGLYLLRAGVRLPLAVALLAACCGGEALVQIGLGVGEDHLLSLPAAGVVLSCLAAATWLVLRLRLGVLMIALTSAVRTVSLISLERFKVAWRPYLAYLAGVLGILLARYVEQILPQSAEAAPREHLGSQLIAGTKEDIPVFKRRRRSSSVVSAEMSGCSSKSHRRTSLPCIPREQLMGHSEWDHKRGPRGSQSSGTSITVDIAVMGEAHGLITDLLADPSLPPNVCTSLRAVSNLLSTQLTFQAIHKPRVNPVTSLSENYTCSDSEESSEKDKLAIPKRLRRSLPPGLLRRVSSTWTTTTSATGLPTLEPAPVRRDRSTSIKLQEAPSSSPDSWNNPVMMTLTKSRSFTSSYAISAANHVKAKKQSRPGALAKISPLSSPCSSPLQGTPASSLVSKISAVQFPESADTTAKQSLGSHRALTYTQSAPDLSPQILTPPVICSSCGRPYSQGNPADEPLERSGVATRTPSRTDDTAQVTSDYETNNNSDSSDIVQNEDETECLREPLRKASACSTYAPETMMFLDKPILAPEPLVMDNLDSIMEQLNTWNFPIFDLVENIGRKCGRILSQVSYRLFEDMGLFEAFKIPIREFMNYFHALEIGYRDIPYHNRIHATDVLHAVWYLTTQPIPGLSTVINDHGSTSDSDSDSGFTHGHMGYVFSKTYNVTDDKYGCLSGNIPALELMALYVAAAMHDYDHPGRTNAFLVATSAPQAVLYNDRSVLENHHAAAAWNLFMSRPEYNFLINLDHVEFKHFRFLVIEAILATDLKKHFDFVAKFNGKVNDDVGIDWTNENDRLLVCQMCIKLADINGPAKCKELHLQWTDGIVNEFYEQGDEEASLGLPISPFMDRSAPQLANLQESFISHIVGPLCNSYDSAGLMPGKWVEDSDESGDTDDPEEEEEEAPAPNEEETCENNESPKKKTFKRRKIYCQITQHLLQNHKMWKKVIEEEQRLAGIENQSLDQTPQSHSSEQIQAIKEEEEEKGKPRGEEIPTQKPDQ

COc1ccc(-c2cc(=O)c3c(O)cc(OP(=O)([O-])[O-])c(-c4cc(-c5cc(=O)c6c(O)cc(OP(=O)([O-])[O-])cc6o5)ccc4OC)c3o2)cc1.[Na+].[Na+].[Na+].[Na+]
Activity [1]: 19.5 g | remaining at 0.75 h [2]: 60.8% | fraction unbound at 2 µM [3]: 0.017 | inhibition [4]: 84.8% | MRT last at 24 h [5]: 3.8 h | AUC(0-t) at 24 h [6]: 982 ng·h/mL | %AUCextra [7]: 0.9% | Activity [8]: 0.9 g | Activity [9]: 50% | Activity [10]: Non-Toxic
